Test results as given in the EternaBench riboswitch data.

Tested on: MS2 coat protein
Test: apparent Kd, MS2 coat protein; higher = weaker binding; RNA-MaP array; FMN 200 µM where present
Outline: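 The apparent Kd is reported as the median of filtered per-cluster binding-curve fits. To get these curves, designs transcribed by stalled E. coli RNA polymerase on Illumina sequencing-chip clusters were titrated with SNAP-549-labelled MS2 coat protein from 0.7 or 1.5 nM, doubling to 3 µM. Titrations were run without and then with constant ligand in 100 mM Tris-HCl pH 7.5, 80 mM KCl, 4 mM MgCl2, BSA, DTT, yeast tRNA and Tween-20, and green signal was normalised to red-channel RNA signal and control-cluster median Fmax.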

[1] = designed as: ON switch for flavin mononucleotide, no ligand
[2] = ligand present: flavin mononucleotide, designed as: ON switch for flavin mononucleotide
[3] = designed as: OFF switch for flavin mononucleotide, no ligand
[4] = ligand present: flavin mononucleotide, designed as: OFF switch for flavin mononucleotide

Row | Sequence | apparent Kd [1] | apparent Kd [2] | apparent Kd [3] | apparent Kd [4]
1 | GAAACGCUUGACAUGAGGAUCACCCAUGUUAGAUUGUUAUGUCAGGAUAUAGUCUAGAAACUAGACUAGAAGGGAUAUGUUUCU | 438 nM | 107 nM |  | 
2 | UUGGACGUCGUAGGAUAUGUAGGAAAUUCCUACAUGAGGAUCACCCAUGUUGACAUGGAAGAAGGACAGAAGGACGAUGUCCAU | 262 nM | 12.4 nM |  | 
3 | AAAAGGCUAGGAUAUACCAGUGGGUGUAAGAACUCAAAUUUACAUGAGGAUCACCCAUGUAGAAGGAGUAAAAU |  |  | 20.4 nM | 30.2 nM
4 | CGUAUACAUGAGGAUCACCCAUGUAAGGAUAUGCUUUAUUAUUAUUAUUAUUAUUGUUGCAGAAGGUACAUUGC |  |  | 19 nM | 17.7 nM
5 | GCUUGUGAAGGAUAUACUGGCGACAUGCGCUCAACACGCGCACAUGAGGAUCACCCAUGUAGAAGGUCAAACAU |  |  | 23.9 nM | 33 nM
6 | GGUCCACAUGAGGAUCACCCAUGUUAGGAUAUCUCCUGCCUCCUAAAUGGAAGCAGACAGAGAAGGAACAUCAA |  |  | 21.9 nM | 84.4 nM
7 | CCUCAGUAAGGAUAUCAGCUUAUGGAGGUGGUAAUGAGAGCUGAGAAGGUACAUGAGGAUCACCCAUGUUAGUU |  |  | 57 nM | 102 nM
8 | UAAAACGGAGGAUAUACUGACCCUCAAAACAGACGCGCUGGACAUGAGGAUCACCCAUGUAGAAGGCCGAAUGC |  |  | 26.3 nM | 61.9 nM
9 | AUCAUGUCAGGAUAUGUGAUAUGGAUCUUCGGAUCAAGUUCACAGAAGGGACAUGAGGAUCACCCAUGUCGAAC |  |  | 50.6 nM | 91.7 nM
10 | GUAUUUAUAUAAGGAUAUAAGUCUAGGACAUGAGGAUCACCCAUGUGUGUCUUAGAAGGUAUAUGGGUAAUACUGUUACAGUAA | 226 nM | 112 nM |  | 
11 | GGUUGGCGAGGAUAUACAUGAGGAUCACCCAUGUGGUCCUGCGAUAGAAUCGCCCUUUGUAGAAGGCGCGGGUC |  |  | 67 nM | 55.2 nM
12 | CACAGGGAUUCAGGAUAUAUUAGCCGAGGCCGCGUAGAAGGGAAAUCCUGACAUGAGGAUCACCCAUGUUAACCCGCCUUCCAU | 37.6 nM | 42 nM |  | 
13 | AUAUAGUCAGGAUAUCGAAGUGAGUGUUGGUUUGUAAGGUACGAGAAGGGACAUGAGGAUCACCCAUGUAGGAA |  |  | 40.3 nM | 38.8 nM
14 | AAGGCCUAUUCCAGGACUAUCGUACUAGAAGGGUGACUUGACAUGAGGAUCACCCAUGUACGAGCACAGGAUAUAGAUGAAAGG | 42.7 nM | 20.2 nM |  | 
15 | GGAUUGGACAGAGGAUAUACGUGCUAGAGAUACUAGCAAAAUUUCCUCACAUGAGGAUCACCCAUGUAGAAGGCUGUCCUAUCG |  |  | 15.6 nM | 378 nM
16 | AGUGGUUACACAGGAUAUCCUCGUUAUUAACUAGGAGAAGGGUGGACACCACACAUGAGGAUCACCCAUGUACCACGAUAAAGA | 209 nM | 42.4 nM |  | 
17 | UUAUUAUAUGUAGGAUAUGCAUAUUACUAUUGUGCAGAAGGACAUGAGGAUCACCCAUGUAUAUUAUUAUUAUAUAUUAUAUAU |  |  | 15.8 nM | 15.7 nM
18 | AUUUUUUGUCAUGUACAUGAGGAACAUGAGGAUCACCCAUGUAGAAGGAAUUUUUUUAAGUUUAGUUAGGAUAUACAUAUAUUA |  |  | 47.7 nM | 28.6 nM
19 | GUGCCUUGGGAGAAGGCCCAAUGCAAAGCAUAGGGAGGAUAUCCAUAUAAUAAAUAAACAUGAGGAUCACCCAUGUGGCACAAA | 19.4 nM | 12 nM |  | 
20 | GGUCUGACAUAAGGAUAUGCUCAGGAAUACUGAGCAGAAGGUAUGUGAAAACAUGAGGAUCACCCAUGUGAUCAAUACAGACCA | 18 nM | 20.9 nM |  | 
21 | GGAUUGUGAGGAUAUUAGUUGUACGUCAAUAGACGUAUAAGUGAGAAGGCACAUGAGGAUCACCCAUGUUCCUG |  |  | 22.7 nM | 80.7 nM
